Series [1] has as its system Cladosporium herbarum. The experiment in a line: Growth inhibition of Cladosporium herbarum at 0.05 mg after 72 hrs. Format: functional. The conditions noted are these: read-out: IZ. In short, it runs like this: (§1)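 TLC bioautography with a given dose applied per spot. Plates were sprayed with Cladosporium herbarum spores (5 × 10^5 cfu) in 4% malt extract medium. Growth-inhibition zones were read after 72 h at 27 °C.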

Another series relates to Artemia salina. The series can be described thus: Toxicity against brine shrimp by lethality test. Format: organism-based. To be noted: in vivo.
Series [2] relates to Cladosporium herbarum. The experiment in a line: Growth inhibition of Cladosporium herbarum at 0.25 mg after 72 hrs. The format is functional. To be noted: read-out: IZ. In short, it runs like this: as §1
For another series, the system named is Spodoptera littoralis. The experiment in a line: Antifeedant activity against Spodoptera littoralis larvae at 10 ug/disk by disk-choice assay. The format is functional. In short, it runs like this: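 Disk-choice feeding test with fifth-instar Spodoptera littoralis larvae at 10 µg/disk. Read-out is FR50: treated area eaten divided by 50% of the untreated area, scored when half of the untreated area had been eaten.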

Series [3] concerns Cladosporium herbarum. The series can be described thus: Growth inhibition of Cladosporium herbarum at 0.07 mg after 72 hrs. The format is functional. To be noted: read-out: IZ. In short, it runs like this: as §1

Data on five compounds can be found in ChEMBL document CHEMBL1141357, “Bioactive polychlorinated bibenzyls from the liverwort Riccardia polyclada” (J Nat Prod, 2007).

With `COc1ccc(CCc2c(Cl)cc(Cl)c(O)c2Cl)cc1Cl`, the zone of inhibition at 50 µg/disc in the series with Cladosporium herbarum [1] is 0 mm. For the same compound, the LC50 (commonly the concentration lethal to half of the exposed cells or organisms) with Artemia salina was found to be 1.71 ppm.

As for `COc1ccc(CCc2c(Cl)ccc(O)c2Cl)cc1`, in the series on Cladosporium herbarum [1], the zone of inhibition at 50 µg/disc worked out at 22 mm. This compound had an LC50 with Artemia salina of 0.44 ppm.

For `CC(=O)N1CCN(c2ccc(OC[C@H]3CO[C@](Cn4ccnc4)(c4ccc(Cl)cc4Cl)O3)cc2)CC1` [KETOCONAZOLE], the zone of inhibition at 250 µg/disc in the series with Cladosporium herbarum [2] came out at 15 mm. In the series with Artemia salina, the LC50 is given as 14.9 ppm.

Consider `COc1ccc(CCc2c(Cl)ccc(O)c2Cl)cc1Cl`, for which, in the series on Spodoptera littoralis, the FR50 was determined as 0.63. Moreover, the zone of inhibition at 70 µg/disc in the series with Cladosporium herbarum [3] was determined as 12 mm. In the series with Artemia salina, this compound returned a 50% lethal concentration (LC50) of 0.42 ppm.

In the series on Spodoptera littoralis, `Oc1ccc(CCc2c(Cl)cc(Cl)c(O)c2Cl)cc1Cl` came in with an FR50 of 0.43. Also, the zone of inhibition at 70 µg/disc with Cladosporium herbarum [3] turned out to be 20 mm. In addition, the LC50 in the series with Artemia salina is reported as 2.39 ppm.
